Experimental data as given in PMC12155403 (RSC Medicinal Chemistry, 2025).

How the values were obtained:
MOLT-4 cells = test: MOLT-4 cell viability; type: cell-based; settings: for IC50: Homo sapiens, MOLT-4, 48 h, read-out: IC50 (MOLT-4 cells)
In short: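 MOLT-4 (T-ALL) cells, STR-profiled and mycoplasma-negative, were kept at 37 °C in 5% CO2. Between […] and 1 × 10^5 suspension cells were seeded per well and exposed to test compound for 48 h or 72 h. Viability was read with tetrazolium MTS reagent, and IC50 values were calculated from the viability data.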

NCI-H146 cells = settings: read-out: IC50 (NCI-H146 cells); NCI-H146 SCLC cells; earlier work; cited from earlier work
SCLC cell lines = test: Viability of a panel of SCLC cell lines; type: cell-based; settings: 72 h
In short: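 SCLC lines came from the NCI-Navy Medical Oncology supply, with H146 from ATCC. Stocks were STR-profiled and mycoplasma-negative, kept at 37 °C and 5% CO2.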

Bcl-xL [1] = target: T1, Bcl-xL (Homo sapiens, UniProt Q07817); test: Bcl-xL degradation in MOLT-4 cells; type: cell-based
In short: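 MOLT-4 cells (RPMI 1640, 10% FBS, 1% penicillin–streptomycin, 37 °C, 5% CO2) were treated for 16 h across a concentration series, or at 100 nM over a time course. Where stated, cells had 1 μM MG-132 pretreatment for 2 h. Lysates were run on 4–20% Tris-glycine gels and blotted to PVDF, with ECL detection. Band densities were normalised to β-actin, three independent experiments, mean ± SD.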

[2] = test system: PARP and caspase-3 cleavage; test: Western blot of cleaved PARP and cleaved caspase-3 in MOLT-4 cells; type: cell-based; settings: 16 h
In short: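 MOLT-4 cells were treated for 16 h across a concentration series. Lysates were immunoblotted (4–20% Tris-glycine gels, PVDF, 5% milk/TBST block, primary antibody overnight at 4 °C, HRP secondary, ECL) for cleaved PARP and cleaved caspase-3. Full-length PARP was detected by stripping and reprobing the membrane. Bands were normalised to β-actin.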

MOLT-4 xenograft = test: MOLT-4 T-ALL xenograft mouse model; type: in vivo; settings: 1.5 mg kg−1, Q4D, i.p., MOLT-4 xenograft mice
In short: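 MOLT-4 cells (5 × 10^6) in RPMI:Matrigel 1:1 were implanted s.c. in the right flank of 5-week-old CB-17 SCID mice. At mean tumour ~150 mm3, mice were randomised (n = 6 per group) to vehicle or 1.5 mg kg−1 i.p. every 4 days. The vehicle was 50% Phosal 50 PG, 45% Miglyol 810 N and 5% polysorbate 80. Calipers were used twice weekly, volume = (L × W2) × 0.5.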

human platelets = test: Human platelet viability assay; type: cell-based
Bcl-xL [3] = target: T1, Bcl-xL; test: Bcl-xL levels in human platelets; type: cell-based; settings: 48 h
platelets = test: In vivo platelet toxicity assay; settings: single dose 1.5 mg kg−1, i.p., mice

T1 sequence (Q07817 whole entry): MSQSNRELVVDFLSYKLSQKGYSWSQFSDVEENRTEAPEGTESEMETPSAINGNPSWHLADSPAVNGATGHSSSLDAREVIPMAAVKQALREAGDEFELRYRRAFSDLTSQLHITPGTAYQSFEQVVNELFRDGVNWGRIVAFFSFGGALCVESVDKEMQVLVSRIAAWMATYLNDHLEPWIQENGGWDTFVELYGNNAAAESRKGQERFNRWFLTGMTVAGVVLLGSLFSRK

Row | IC50 (MOLT-4 cells) [µM] | SMILES | other results
1 | 0.0597 | CC1(C)CCC(c2ccc(Cl)cc2)=C(CN2CCN(c3ccc(C(=O)NS(=O)(=O)c4ccc(N[C@H](CCNCCOCCOCCOCCNc5cccc6c5C(=O)N(C5CCC(=O)NC5=O)C6=O)CSc5ccccc5)c(S(=O)(=O)C(F)(F)F)c4)cc3)CC2)C1 (stereo partly shown) [1a] | –
2 | 0.0528 | CCN(CCOCCOCCOCCNc1cccc2c1C(=O)N(C1CCC(=O)NC1=O)C2=O)CC[C@H](CSc1ccccc1)Nc1ccc(S(=O)(=O)NC(=O)c2ccc(N3CCN(CC4=C(c5ccc(Cl)cc5)CCC(C)(C)C4)CC3)cc2)cc1S(=O)(=O)C(F)(F)F (stereo partly shown) [1b] | –
3 | 0.297 | CC1(C)CCC(c2ccc(Cl)cc2)=C(CN2CCN(c3ccc(C(=O)NS(=O)(=O)c4ccc(N[C@H](CCN(CCOCCOCCOCCNc5cccc6c5C(=O)N(C5CCC(=O)NC5=O)C6=O)C5CC5)CSc5ccccc5)c(S(=O)(=O)C(F)(F)F)c4)cc3)CC2)C1 (stereo partly shown) [1d] | –
4 | 0.33 | CC1(C)CCC(c2ccc(Cl)cc2)=C(CN2CCN(c3ccc(C(=O)NS(=O)(=O)c4ccc(N[C@H](CCN(CCOCCOCCOCCNc5cccc6c5C(=O)N(C5CCC(=O)NC5=O)C6=O)C5CCC5)CSc5ccccc5)c(S(=O)(=O)C(F)(F)F)c4)cc3)CC2)C1 (stereo partly shown) [1e] | –
5 | 0.397 | CC1(C)CCC(c2ccc(Cl)cc2)=C(CN2CCN(c3ccc(C(=O)NS(=O)(=O)c4ccc(N[C@H](CCN(CCOCCOCCOCCNc5cccc6c5C(=O)N(C5CCC(=O)NC5=O)C6=O)C5COC5)CSc5ccccc5)c(S(=O)(=O)C(F)(F)F)c4)cc3)CC2)C1 (stereo partly shown) [1f] | –
6 | 0.326 | CC1(C)CCC(c2ccc(Cl)cc2)=C(CN2CCN(c3ccc(C(=O)NS(=O)(=O)c4ccc(N[C@H](CCN(CCOCCOCCOCCNc5cccc6c5C(=O)N(C5CCC(=O)NC5=O)C6=O)CC5CCC5)CSc5ccccc5)c(S(=O)(=O)C(F)(F)F)c4)cc3)CC2)C1 (stereo partly shown) [1g] | –
7 | > 1 | CC1(C)CCC(c2ccc(Cl)cc2)=C(CN2CCN(c3ccc(C(=O)NS(=O)(=O)c4ccc(N[C@H](CCN(CCOCCOCCOCCNc5cccc6c5C(=O)N(C5CCC(=O)NC5=O)C6=O)C5CCCCC5)CSc5ccccc5)c(S(=O)(=O)C(F)(F)F)c4)cc3)CC2)C1 (stereo partly shown) [1i] | –
8 | 0.0104 | CN(CCOCCOCCOCCOc1cccc2c1C(=O)N(C1CCC(=O)NC1=O)C2=O)CC[C@H](CSc1ccccc1)Nc1ccc(S(=O)(=O)NC(=O)c2ccc(N3CCN(CC4=C(c5ccc(Cl)cc5)CCC(C)(C)C4)CC3)cc2)cc1S(=O)(=O)C(F)(F)F (stereo partly shown) [2a] | –
9 | 0.0052 | CN(CCOCCOCCOCC#Cc1cccc2c1C(=O)N(C1CCC(=O)NC1=O)C2=O)CC[C@H](CSc1ccccc1)Nc1ccc(S(=O)(=O)NC(=O)c2ccc(N3CCN(CC4=C(c5ccc(Cl)cc5)CCC(C)(C)C4)CC3)cc2)cc1S(=O)(=O)C(F)(F)F (stereo partly shown) [2b] | fold increase in potency against MOLT-4 cells compared to 2a (MOLT-4 cells; vs 2a): 2 fold
10 | 0.0062 | CN(CCOCCOCCOCCCc1cccc2c1C(=O)N(C1CCC(=O)NC1=O)C2=O)CC[C@H](CSc1ccccc1)Nc1ccc(S(=O)(=O)NC(=O)c2ccc(N3CCN(CC4=C(c5ccc(Cl)cc5)CCC(C)(C)C4)CC3)cc2)cc1S(=O)(=O)C(F)(F)F (stereo partly shown) [2c] | –
11 | 0.0106 | CN(CCOCCOCCN1CCN(c2cccc3c2C(=O)N(C2CCC(=O)NC2=O)C3=O)CC1)CC[C@H](CSc1ccccc1)Nc1ccc(S(=O)(=O)NC(=O)c2ccc(N3CCN(CC4=C(c5ccc(Cl)cc5)CCC(C)(C)C4)CC3)cc2)cc1S(=O)(=O)C(F)(F)F (stereo partly shown) [2d] | fold weaker cellular activity than 2b (MOLT-4 cells; vs 2b, MOLT-4 cells): 2 fold
12 | 0.0361 | CN(CCOCCOCCN1CCC(C#Cc2cccc3c2C(=O)N(C2CCC(=O)NC2=O)C3=O)CC1)CC[C@H](CSc1ccccc1)Nc1ccc(S(=O)(=O)NC(=O)c2ccc(N3CCN(CC4=C(c5ccc(Cl)cc5)CCC(C)(C)C4)CC3)cc2)cc1S(=O)(=O)C(F)(F)F (stereo partly shown) [2e] | fold reduced activity compared to 2d (MOLT-4 cells; vs 2d, MOLT-4 cells): ~4 fold
13 | 0.0455 | CN(CCOCCOCCN1CCC(CCc2cccc3c2C(=O)N(C2CCC(=O)NC2=O)C3=O)CC1)CC[C@H](CSc1ccccc1)Nc1ccc(S(=O)(=O)NC(=O)c2ccc(N3CCN(CC4=C(c5ccc(Cl)cc5)CCC(C)(C)C4)CC3)cc2)cc1S(=O)(=O)C(F)(F)F (stereo partly shown) [2f] | –
14 | 0.0143 | CN(CCOCCOCCOCC#Cc1ccc2c(c1)C(=O)N(C1CCC(=O)NC1=O)C2=O)CC[C@H](CSc1ccccc1)Nc1ccc(S(=O)(=O)NC(=O)c2ccc(N3CCN(CC4=C(c5ccc(Cl)cc5)CCC(C)(C)C4)CC3)cc2)cc1S(=O)(=O)C(F)(F)F (stereo partly shown) [3a] | fold reduced potency against MOLT-4 cells compared to 2b (MOLT-4 cells; vs C4-substituted 2b): ~3 fold
15 | 0.0043 | CN(CCOCCOCCOCCCc1ccc2c(c1)C(=O)N(C1CCC(=O)NC1=O)C2=O)CC[C@H](CSc1ccccc1)Nc1ccc(S(=O)(=O)NC(=O)c2ccc(N3CCN(CC4=C(c5ccc(Cl)cc5)CCC(C)(C)C4)CC3)cc2)cc1S(=O)(=O)C(F)(F)F (stereo partly shown) [3b] | –
16 | 0.0041 | CN(CCOCCOCCOCC#Cc1cccc2c1CN(C1CCC(=O)NC1=O)C2=O)CC[C@H](CSc1ccccc1)Nc1ccc(S(=O)(=O)NC(=O)c2ccc(N3CCN(CC4=C(c5ccc(Cl)cc5)CCC(C)(C)C4)CC3)cc2)cc1S(=O)(=O)C(F)(F)F (stereo partly shown) [4a] | –
17 | 0.0045 | CN(CCOCCOCCOCCCc1cccc2c1CN(C1CCC(=O)NC1=O)C2=O)CC[C@H](CSc1ccccc1)Nc1ccc(S(=O)(=O)NC(=O)c2ccc(N3CCN(CC4=C(c5ccc(Cl)cc5)CCC(C)(C)C4)CC3)cc2)cc1S(=O)(=O)C(F)(F)F (stereo partly shown) [4b] | –
18 | 0.0021 | CN(CCOCCOCCOCC#Cc1ccc2c(c1)CN(C1CCC(=O)NC1=O)C2=O)CC[C@H](CSc1ccccc1)Nc1ccc(S(=O)(=O)NC(=O)c2ccc(N3CCN(CC4=C(c5ccc(Cl)cc5)CCC(C)(C)C4)CC3)cc2)cc1S(=O)(=O)C(F)(F)F (stereo partly shown) [5a] | –
19 | 0.202 | CC1(C)CCC(c2ccc(Cl)cc2)=C(CN2CCN(c3ccc(C(=O)NS(=O)(=O)c4ccc(N[C@H](CCN5CCOCC5)CSc5ccccc5)c(S(=O)(=O)C(F)(F)F)c4)cc3)CC2)C1 [ABT-263, navitoclax, reference compound] | –
20 | – | Cc1ncsc1-c1ccc([C@H](C)NC(=O)[C@@H]2C[C@@H](O)CN2C(=O)[C@@H](NC(=O)CCCCCC(=O)N2CCN(CC[C@H](CSc3ccccc3)Nc3ccc(S(=O)(=O)NC(=O)c4ccc(N5CCN(CC6=C(c7ccc(Cl)cc7)CCC(C)(C)C6)CC5)cc4)cc3S(=O)(=O)C(F)(F)F)CC2)C(C)(C)C)cc1 [DT2216] | IC50 (NCI-H146 cells): 0.278 µM
21 | 0.0013 | CN(CCOCCOCCOCCCc1ccc2c(c1)CN(C1CCC(=O)NC1=O)C2=O)CC[C@H](CSc1ccccc1)Nc1ccc(S(=O)(=O)NC(=O)c2ccc(N3CCN(CC4=C(c5ccc(Cl)cc5)CCC(C)(C)C4)CC3)cc2)cc1S(=O)(=O)C(F)(F)F (stereo partly shown) [PZ671] | cell killing potency in SCLC cell lines compared to XZ739 (SCLC cell lines): more potent than XZ739; time to almost complete Bcl-xL degradation (Bcl-xL [1]; MOLT-4 cells, 100 nM): 4 h; time to significantly reduced Bcl-xL protein levels (Bcl-xL [1]; MOLT-4 cells, 100 nM): ≤ 2 h; Bcl-xL degradation after proteasome inhibitor pretreatment (Bcl-xL [1]; MOLT-4 cells, pretreatment with 1 μM MG-132 for 2 h): blocked; fold enhanced degradation potency against Bcl-xL compared to XZ739 (Bcl-xL [1]; vs XZ739, MOLT-4 cells): ~6 fold; PARP and caspase-3 cleavage [2]: dose-dependently increased; tumor growth (MOLT-4 xenograft): markedly suppressed the tumor growth; fold improved cellular activity against MOLT-4 cells compared to XZ739 (MOLT-4 cells; vs XZ739, listed as 5b): 8 fold; selectivity for MOLT-4 cells over platelets (human platelets): 25 fold; fold decrease in selectivity for MOLT-4 cells over platelets compared to XZ739 (human platelets; vs XZ739): ~5 fold; concentration at which Bcl-xL is degraded in human platelets (Bcl-xL [3]): above 1 μM; platelet count recovery (platelets): rapid recovery observed from the second day onward
